For four molecules, Ratio results are on record in ChEMBL document CHEMBL1138318, “Synthesis and evaluation of the antiproliferative activities of derivatives of carboxyalkyl isoflavones linked to N-t-Boc-hexylenediamine” (J Med Chem, 2007).

Data set [1] is described as follows: Inhibition of DNA synthesis in human VSMC cells assessed as ratio of treated to untreated control at 3 uM after 48 hrs by [3H]thymidine incorporation assay.
The subject of data set [2] is A2780. The data set can be described thus: Inhibition of DNA synthesis in human A2780 cells assessed as ratio of treated to untreated control at 3 uM after 48 hrs by [3H]thymidine incorporation assay. Format: functional. The procedure, abridged: (§1)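 Single-concentration screen by [3H]-thymidine incorporation into DNA. Test compounds were used at 0.3 µM in C4–2B cells and at 3 µM in 320DM, MLS, A2780, H295R and VSMC cells. Estradiol 17β was used at 30 nM throughout. Values are experimental/control DNA-synthesis ratios, given as means ± SD of 8–16 incubates from 2–4 experiments.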
Background: Incorporation of labelled thymidine or its analogues reports DNA synthesis.

In data set [3] the test system is LNCaP C4-2B. The data set can be described thus: Inhibition of DNA synthesis in human C4-2B cells assessed as ratio of treated to untreated control at 0.3 uM after 48 hrs by [3H]thymidine incorporation assay. In kind it is functional. In outline:
as §1

A short description of data set [4]: Inhibition of DNA synthesis in human 320DM cells assessed as ratio of treated to untreated control at 3 uM after 48 hrs by [3H]thymidine incorporation assay. In kind it is functional. In outline: as §1
The nature of data set [5]: Inhibition of DNA synthesis in human H295R cells assessed as ratio of treated to untreated control at 3 uM after 48 hrs by [3H]thymidine incorporation assay. Format: functional. The procedure, abridged: as §1
The nature of data set [6]: Inhibition of DNA synthesis in human MLS cells assessed as ratio of treated to untreated control at 3 uM after 48 hrs by [3H]thymidine incorporation assay. In kind it is functional. In outline: as §1
Data set [7] concerns A2780. The data set is described as follows: Inhibition of DNA synthesis in human A2780 cells assessed as ratio of treated to untreated control at 30 nM after 48 hrs by [3H]thymidine incorporation assay. Format: functional. In outline: as §1
Data set [8] in a line: Inhibition of DNA synthesis in human H295R cells assessed as ratio of treated to untreated control at 30 nM after 48 hrs by [3H]thymidine incorporation assay. Format: functional. The procedure, abridged:
as §1

The nature of data set [9]: Inhibition of DNA synthesis in human VSMC cells assessed as ratio of treated to untreated control at 30 nM after 48 hrs by [3H]thymidine incorporation assay. Format: cell-based. The conditions noted are these: 0.03 µM. The procedure, abridged:
as §1

Data set [10] in a line: Inhibition of DNA synthesis in human 320DM cells assessed as ratio of treated to untreated control at 30 nM after 48 hrs by [3H]thymidine incorporation assay. In kind it is functional. The procedure, abridged:
as §1

Data set [11] can be described thus: Stimulation of DNA synthesis in human 320DM cells assessed as ratio of treated to untreated control at 300 nM after 48 hrs by [3H]thymidine incorporation assay. In kind it is functional. In outline: (§2)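 Estradiol-driven proliferation in MLS and 320DM cells, measured by [3H]-thymidine incorporation. Cells were exposed to estradiol at 30 or 300 nM, alone or with compound (0.3 µM) or ICI 182780 (1.1 µM). Values are E/C ratios versus untreated control, given as means ± SD of 8–16 incubates from 2–4 experiments.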

Data set [12] relates to LNCaP C4-2B. The data set can be described thus: Inhibition of DNA synthesis in human C4-2B cells assessed as ratio of treated to untreated control at 30 nM after 48 hrs by [3H]thymidine incorporation assay. Format: functional. The procedure, abridged: as §1
Data set [13] is described as follows: Inhibition of DNA synthesis in human MLS cells assessed as ratio of treated to untreated control at 30 nM after 48 hrs by [3H]thymidine incorporation assay. In kind it is functional. In outline:
as §1

Data set [14] in a line: Stimulation of DNA synthesis in human MLS cells assessed as ratio of treated to untreated control at 300 nM after 48 hrs by [3H]thymidine incorporation assay. In kind it is functional. The procedure, abridged: as §2
A short description of data set [15]: Inhibition of DNA synthesis in human 320DM cells assessed as ratio of treated to untreated control at 1.1 uM after 48 hrs by [3H]thymidine incorporation assay. Format: functional. The procedure, abridged: (§3)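 [3H]-thymidine incorporation into DNA in human MLS ovarian or 320DM colon cancer cells; antagonist tested at 1.1 µM alone or with estradiol at 30 nM or 300 nM. Reported as ratio of experimental to control (E/C) DNA synthesis, means ± SD of 8–16 incubates from 2–4 experiments; significance flagged at p < 0.05 and p < 0.01.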

A short description of data set [16]: Inhibition of 30 nM estradiol induced stimulation of DNA synthesis in human MLS cells assessed as ratio of treated to untreated control at 1.1 uM after 48 hrs by [3H]thymidine incorporation assay. In kind it is functional. The procedure, abridged: as §3
Data set [17] in a line: Inhibition of 300 nM estradiol induced stimulation of DNA synthesis in human 320DM cells assessed as ratio of treated to untreated control at 1.1 uM after 48 hrs by [3H]thymidine incorporation assay. In kind it is functional. In outline:
as §3

Data set [18] can be described thus: Inhibition of 30 nM estradiol induced stimulation of DNA synthesis in human 320DM cells assessed as ratio of treated to untreated control at 1.1 uM after 48 hrs by [3H]thymidine incorporation assay. Format: functional. In outline:
as §3

Data set [19] is described as follows: Inhibition of DNA synthesis in human MLS cells assessed as ratio of treated to untreated control at 1.1 uM after 48 hrs by [3H]thymidine incorporation assay. Format: functional. The procedure, abridged: as §3
The nature of data set [20]: Inhibition of 300 nM estradiol induced stimulation of DNA synthesis in human MLS cells assessed as ratio of treated to untreated control at 1.1 uM after 48 hrs by [3H]thymidine incorporation assay. In kind it is functional. The procedure, abridged: as §3

As to `CC(C)(C)OC(=O)NCCCCCCNC(=O)CCCc1oc2cc(O)cc(O)c2c(=O)c1-c1ccc(O)cc1`, the Ratio in data set [1] amounted to 0.78; with A2780 [2], 1.12; with LNCaP C4-2B [3], 0.75; in data set [4] it was 0.2; in [5], 0.6.
On to `COc1ccc(-c2c(CCCC(=O)NCCCCCCNC(=O)OC(C)(C)C)oc3cc(O)cc(O)c3c2=O)cc1`, for which the Ratio is listed as 0.74 in data set [1]; 0.64 in the data set on A2780 [2]; 0.41 in the data set with LNCaP C4-2B [3]; 0.05 in data set [6]; 0.22 in data set [4]; 0.55 in data set [5].
Consider `C[C@]12CC[C@@H]3c4ccc(O)cc4CC[C@H]3[C@@H]1CC[C@@H]2O` [ESTRADIOL], for which the Ratio is recorded as 1.42 with A2780 [7]; 2.1 in data set [8]; 0.55 in [9]; 2.06 in data set [10]; 1.87 in [11]; 2.1 with LNCaP C4-2B [12]. Moreover, the results for the Ratio in data set [13] and in [14] were 2.35 and 1.7, respectively.
For the molecule `C[C@]12CC[C@@H]3c4ccc(O)cc4C[C@@H](CCCCCCCCC[S+]([O-])CCCC(F)(F)C(F)(F)F)[C@H]3[C@@H]1CC[C@@H]2O` (stereo not given in full) [FULVESTRANT], the Ratio in [15] was found to be 0.63; in data set [16] it was 0.53; in [17], 0.92; in [18], 0.63; in data set [19] it was 0.52; in data set [20], 0.95.
